Tests used:
[1] = Cytotoxicity against mock-infected human MT4 cells after 96 hrs by MTT assay; assay type: cell-based
Outline: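 Exponentially growing MT-4 cells were seeded at 1 × 10^5 cells/mL in RPMI-1640 with 10% FBS and held at 37 °C, 5% CO2 with serial compound dilutions. Viability was read by MTT after 96 h. CC50 from linear regression against untreated controls.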

[2] = tested on: Human immunodeficiency virus 1; assay: Antiviral activity against HIV1 infected in human MT4 cells assessed as inhibition of virus-induced cytopathogenicity after 4 days by MTT assay; assay type: functional, organism-based; conditions: Human immunodeficiency virus 1, MT4, 96 h
Outline: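 MT-4 cells (1 × 10^4/well in RPMI) were infected acutely with HIV-1 IIIB, 100 CCID50 (m.o.i. 0.01), with serial dilutions from 100 µM, 1:5. After 4 days at 37 °C, protection from virus-induced cytopathogenicity was read by MTT. EC50 came from linear regression against untreated controls.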

[3] = Cytotoxicity against mock-infected MDBK cells after 48 to 96 hrs by MTT assay; assay type: cell-based, Bos taurus; conditions: cattle
Outline: (§1)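 Mock-infected MDBK (6 × 10^5 cells/mL; MEM-E, 10% horse serum, 1 mM pyruvate) or BHK (1 × 10^6 cells/mL; MEM-E, 10% FBS) cells were incubated at 37 °C, 5% CO2 with serial dilutions from 100 µM, 1:5. Viability by MTT after 48–96 h. CC50 from linear regression against untreated controls.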

[4] = tested on: Bovine viral diarrhea virus 1; assay: Antiviral activity against Bovine viral diarrhea virus infected in MDBK cells assessed as inhibition of virus-induced cytopathogenicity after 3 to 4 days by MTT assay; assay type: functional, organism-based; conditions: Bovine viral diarrhea virus isolates and strains
[5] = Cytotoxicity against mock-infected BHK21 cells after 48 to 96 hrs by MTT assay; assay type: functional; conditions: Mesocricetus auratus, BHK-21; outline: as §1
Yellow fever virus = assay: Antiviral activity against Yellow fever virus infected in BHK21 cells assessed as inhibition of virus-induced cytopathogenicity after 3 to 4 days by MTT assay; assay type: functional, organism-based; conditions: BHK-21
Reovirus sp. = assay: Antiviral activity against Reovirus type-1 infected in BHK21 cells assessed as inhibition of virus-induced cytopathogenicity after 3 to 4 days by MTT assay; assay type: functional, organism-based; conditions: BHK-21
[6] = Cytotoxicity against mock-infected african green monkey Vero 76 cells after 48 to 96 hrs by MTT assay; assay type: cell-based; conditions: chlorocebus sabaeus, mock-infected Vero 76 cells
Coxsackievirus B5 = assay: Antiviral activity against Coxsackievirus B5 infected in african green monkey Vero 76 cells assessed as reduction in plaque number after 3 days by plaque reduction assay; assay type: functional, organism-based; conditions: Enterovirus B, 72 h
Poliovirus 1 = assay: Antiviral activity against Poliovirus type 1 Sabin strain infected in african green monkey Vero 76 cells assessed as reduction in plaque number after 2 days by plaque reduction assay; assay type: functional, organism-based; conditions: Enterovirus C, 48 h
[7] = tested on: Respiratory syncytial virus; assay: Antiviral activity against Respiratory syncytial virus infected in african green monkey Vero 76 cells assessed as reduction in plaque number after 5 days by plaque reduction assay; assay type: functional, organism-based; conditions: human respiratory syncytial virus, 120 h
[8] = tested on: Vesicular stomatitis virus; assay: Antiviral activity against Vesicular stomatitis virus infected in african green monkey Vero 76 cells assessed as reduction in plaque number after 2 days by plaque reduction assay; assay type: functional, organism-based; conditions: 48 h
Vaccinia virus = assay: Antiviral activity against Vaccinia Virus infected in african green monkey Vero 76 cells assessed as reduction in plaque number after 3 days by plaque reduction assay; assay type: functional, organism-based; conditions: Orthopoxvirus vaccinia, 72 h
Human alphaherpesvirus 1 = assay: Antiviral activity against HSV1 infected in african green monkey Vero 76 cells assessed as reduction in plaque number after 3 days by plaque reduction assay; assay type: functional, organism-based; conditions: Human alphaherpesvirus 1, Vero, 72 h
[9] = Selectivity index, ratio of CC50 for african green monkey Vero 76 cells to EC50 for Respiratory syncytial virus; assay type: toxicity, cell-based; conditions: read-out: Ratio CC50/EC50
Outline: (§2)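 Mock-infected Vero-76 cells were tested in parallel on the same 24-well plates as the plaque assays (seeding 4 × 10^5 cells/mL, D-MEM with FBS), with serial compound dilutions at 37 °C, 5% CO2. Viability was read after 48–96 h by crystal violet staining. CC50 by linear regression; selectivity index = Vero-76 CC50/EC50 for CVB-5 or RSV.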

[10] = Selectivity index, ratio of CC50 for african green monkey Vero 76 cells to EC50 for Coxsackievirus B5; assay type: toxicity, cell-based; conditions: read-out: Ratio CC50/EC50; outline: as §2

Row | SMILES | CC50 at 96 h [1] [µM] | EC50 [2] [µM] | CC50 [3] [µM] | EC50 [4] [µM] | CC50 [5] [µM] | EC50 (Yellow fever virus) [µM] | EC50 (Reovirus sp.) [µM] | CC50 [6] [µM] | EC50 (Coxsackievirus B5) [µM] | EC50 (Poliovirus 1) [µM] | EC50 [7] [µM] | EC50 [8] [µM] | EC50 (Vaccinia virus) [µM] | EC50 (Human alphaherpesvirus 1) [µM] | selectivity ratio [9] | selectivity ratio [10]
1 | c1ccc(Cn2c(-c3ccccc3)nc3ccccc32)cc1 | 47 | > 100 | 54 | > 100 | 36 | > 100 | > 100 | 87 | > 100 | > 100 | 25 | > 100 | > 100 | > 100 | 3.48 | –
2 | Cc1ccc2nc(-c3ccc(F)cc3)n([C@H]3CCCN4CCCC[C@H]34)c2c1 | > 100 | > 100 | > 100 | > 100 | > 100 | > 100 | > 100 | > 100 | 80 | > 100 | 63 | > 100 | > 100 | > 100 | > 1.59 | > 1.25
3 | Clc1ccc2nc(-c3ccccc3)n([C@H]3CCCN4CCCC[C@H]34)c2c1 | 56 | > 100 | 86 | 80 | 48 | > 100 | > 100 | 90 | 14 | > 100 | 45 | > 100 | > 100 | > 100 | 2 | 6.43
4 | c1ccc2c(c1)Cn1c(nc3ccccc31)-c1ccccc1-2 | 44 | > 100 | 23 | > 100 | 20 | > 100 | > 100 | 80 | > 100 | > 100 | 9 | > 100 | > 100 | > 100 | 8.89 | –
5 | Clc1ccc(Cc2nc3cc(Cl)c(Cl)cc3n2C[C@@H]2CCCN3CCCC[C@H]23)cc1Cl | 9 | > 100 | 46 | > 100 | 52 | > 100 | > 100 | > 100 | 9 | > 100 | 12 | > 100 | > 100 | > 100 | > 8.33 | > 11.1
6 | Nc1ccc(Cc2nc3cc(C(F)(F)F)ccc3[nH]2)cc1 | > 100 | > 100 | > 100 | > 100 | > 100 | > 100 | > 100 | > 100 | 11 | > 100 | > 100 | > 100 | > 100 | > 100 | – | > 9.09
7 | COc1ccc(Cc2nc3cc(Cl)c(Cl)cc3[nH]2)cc1 | 29 | > 100 | 17 | > 100 | 19 | > 100 | > 100 | > 100 | > 100 | > 100 | 5 | > 100 | > 100 | > 100 | ≥ 20 | –
8 | COCCn1c(Cc2ccc(Cl)c(Cl)c2)nc2cc(C(F)(F)F)ccc21 | > 100 | > 100 | > 100 | > 100 | > 100 | > 100 | > 100 | > 100 | 12 | > 100 | > 100 | > 100 | > 100 | > 100 | – | > 8.33
